Laboratory results taken from ChEMBL document CHEMBL2021917, “Isoquinoline derivatives as potent CRTH2 receptor antagonists: synthesis and SAR” (Bioorg Med Chem Lett, 2012).

Columns and labels:
[1] = biological target: T1, Prostaglandin D2 receptor 2 (Homo sapiens, UniProt Q9Y5Y4); test: Displacement of 3H-PGD2 from human CRTH2 receptor expressed in CHO cells; type: cell-based
T1 sequence (Q9Y5Y4 whole entry): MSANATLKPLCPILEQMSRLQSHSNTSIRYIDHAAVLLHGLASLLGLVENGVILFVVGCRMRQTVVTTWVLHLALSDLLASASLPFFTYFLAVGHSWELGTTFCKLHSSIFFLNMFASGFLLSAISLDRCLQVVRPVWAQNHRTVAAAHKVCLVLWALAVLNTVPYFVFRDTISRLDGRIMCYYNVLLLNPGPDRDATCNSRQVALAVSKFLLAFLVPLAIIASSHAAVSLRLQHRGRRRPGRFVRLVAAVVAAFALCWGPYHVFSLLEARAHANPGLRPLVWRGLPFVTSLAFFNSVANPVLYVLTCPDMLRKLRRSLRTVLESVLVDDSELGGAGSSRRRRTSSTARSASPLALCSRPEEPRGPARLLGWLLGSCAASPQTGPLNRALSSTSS
In short: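 Radioligand binding with ³H-PGD₂ on CHO cells stably transfected with human CRTH2. IC50 taken from full 10-point, half-log concentration–response curves, as means of at least two independent experiments.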

[2] = biological target: T1, Prostaglandin D2 receptor 2; test: Antagonist activity at human CRTH2 receptor expressed in human KB8 cells assessed as inhibition of PGD2-induced increase in intracellular Ca2+ concentration; type: functional, cell-based
In short: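 Cells then washed and resuspended in HBSS with 10 mM HEPES pH 7.3 and 1 mM CaCl2 at 2 × 10⁵ cells/100 µl. PGD2-driven Ca²⁺ flux measured.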

[3] = biological target: T2, Prostaglandin D2 receptor (Homo sapiens, UniProt Q13258); test: Inhibition of DP1 prostanoid receptor
T2 sequence (Q13258 whole entry): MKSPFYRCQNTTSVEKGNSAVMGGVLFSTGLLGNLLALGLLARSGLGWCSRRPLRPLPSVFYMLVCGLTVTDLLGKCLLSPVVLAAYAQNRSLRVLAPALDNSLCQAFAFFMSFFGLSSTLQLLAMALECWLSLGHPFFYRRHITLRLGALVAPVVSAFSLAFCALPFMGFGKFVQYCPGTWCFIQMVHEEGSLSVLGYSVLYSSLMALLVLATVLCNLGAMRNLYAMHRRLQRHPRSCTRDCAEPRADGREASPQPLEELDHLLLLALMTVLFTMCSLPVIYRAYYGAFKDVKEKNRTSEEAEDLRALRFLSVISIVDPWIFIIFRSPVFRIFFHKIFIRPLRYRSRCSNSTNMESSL
In short: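 DP1 binding assay run by a contract profiling service following the provider's procedures.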

[4] = biological target: Prostaglandin G/H synthase 1 (Homo sapiens, UniProt P23219); test: Inhibition of COX-1
In short: (§1)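 Enzyme inhibition assays for COX-1 and COX-2 run by a contract profiling service following the provider's procedures.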

[5] = biological target: T3, Prostaglandin G/H synthase 2 (Homo sapiens, UniProt P35354); test: Inhibition of COX-2; in short: as §1
T3 sequence (P35354 whole entry): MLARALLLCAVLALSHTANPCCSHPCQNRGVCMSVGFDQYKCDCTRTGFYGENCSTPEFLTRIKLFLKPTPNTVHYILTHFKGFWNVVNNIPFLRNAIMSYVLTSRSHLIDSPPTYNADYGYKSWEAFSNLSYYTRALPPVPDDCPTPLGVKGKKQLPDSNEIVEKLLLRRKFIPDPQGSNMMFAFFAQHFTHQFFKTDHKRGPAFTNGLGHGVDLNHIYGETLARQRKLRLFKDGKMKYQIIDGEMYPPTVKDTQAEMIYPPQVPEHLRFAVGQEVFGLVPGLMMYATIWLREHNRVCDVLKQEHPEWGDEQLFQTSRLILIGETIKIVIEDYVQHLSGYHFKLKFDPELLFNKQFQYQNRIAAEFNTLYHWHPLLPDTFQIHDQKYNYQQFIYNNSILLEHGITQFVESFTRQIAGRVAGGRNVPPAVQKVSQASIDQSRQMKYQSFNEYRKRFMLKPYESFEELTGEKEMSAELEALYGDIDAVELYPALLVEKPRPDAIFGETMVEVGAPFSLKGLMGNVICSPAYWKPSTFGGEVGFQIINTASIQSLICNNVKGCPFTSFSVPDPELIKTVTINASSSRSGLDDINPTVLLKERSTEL

Sequence of Prostaglandin G/H synthase 1 (P23219 whole entry): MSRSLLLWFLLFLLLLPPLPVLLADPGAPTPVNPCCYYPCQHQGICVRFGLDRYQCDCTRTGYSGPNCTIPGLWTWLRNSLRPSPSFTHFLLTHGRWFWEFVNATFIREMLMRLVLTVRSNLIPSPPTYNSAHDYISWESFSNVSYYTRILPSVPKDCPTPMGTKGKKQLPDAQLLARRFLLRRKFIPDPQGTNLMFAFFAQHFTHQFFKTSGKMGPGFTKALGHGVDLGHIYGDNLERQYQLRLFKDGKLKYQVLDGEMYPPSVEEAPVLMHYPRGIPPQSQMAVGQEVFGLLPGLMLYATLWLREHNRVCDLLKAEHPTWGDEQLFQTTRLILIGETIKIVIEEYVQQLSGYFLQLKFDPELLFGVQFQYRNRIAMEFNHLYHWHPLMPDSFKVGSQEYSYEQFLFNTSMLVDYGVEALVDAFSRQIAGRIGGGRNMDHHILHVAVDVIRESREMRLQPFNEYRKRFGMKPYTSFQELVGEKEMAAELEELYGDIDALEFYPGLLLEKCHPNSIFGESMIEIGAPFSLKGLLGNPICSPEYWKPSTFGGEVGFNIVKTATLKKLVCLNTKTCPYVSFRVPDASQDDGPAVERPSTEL

Row | Compound | IC50 [1] [µM] | also measured
1 | CC(=O)Nc1ccc(C(=O)c2ncc(CC(=O)O)c3ccccc23)cc1 | 0.33 | 
2 | O=C(O)Cc1cnc(C(=O)c2ccc(NC(=O)c3ccccc3)cc2)c2ccccc12 | 0.0079 | IC50 [2]: 0.042 µM
3 | O=C(O)Cc1cnc(C(=O)c2ccc(NC(=O)C3CCCCC3)cc2)c2ccccc12 | 0.014 | 
4 | O=C(O)Cc1cnc(C(=O)c2ccc(NC(=O)c3ccc4ccccc4c3)cc2)c2ccccc12 | 0.004 | 
5 | O=C(O)Cc1cnc(C(=O)c2ccc(NC(=O)c3cc4ccccc4[nH]3)cc2)c2ccccc12 | 0.0032 | 
6 | O=C(O)Cc1cnc(C(=O)c2ccc(NC(=O)c3ccncc3)cc2)c2ccccc12 | 0.083 | 
7 | O=C(O)Cc1cnc(C(=O)c2ccc(NC(=O)c3ncccn3)cc2)c2ccccc12 | 0.29 | IC50 [2]: 0.55 µM
8 | O=C(O)Cc1cnc(C(=O)c2ccc(NC(=O)c3cccc(Cl)c3)cc2)c2ccccc12 | 0.0032 | 
9 | O=C(O)Cc1cnc(C(=O)c2ccc(NC(=O)c3ccc(Cl)cc3)cc2)c2ccccc12 | 0.0034 | 
10 | O=C(O)Cc1cnc(C(=O)c2ccc(NC(=O)c3ccccc3Cl)cc2)c2ccccc12 | 0.045 | 
11 | O=C(O)Cc1cnc(C(=O)c2ccc(NC(=O)c3ccc(C(F)(F)F)cc3)cc2)c2ccccc12 | 0.0049 | IC50 [2]: 0.015 µM
12 | COc1ccc(C(=O)Nc2ccc(C(=O)c3ncc(CC(=O)O)c4ccccc34)cc2)cc1 | 0.0073 | 
13 | O=C(O)Cc1cnc(C(=O)c2ccc(NC(=O)c3ccc(Cl)c(Cl)c3)cc2)c2ccccc12 | 0.019 | IC50 [3]: > 1 µM; IC50 [4]: > 10 µM; IC50 [5]: > 10 µM
14 | O=C(O)Cc1cnc(C(=O)c2ccc(NC(=O)CCc3ccc(Cl)c(Cl)c3)cc2)c2ccccc12 | 0.013 | 
15 | O=C(O)Cc1cnc(C(=O)c2ccc(NC(=O)/C=C/c3ccc(Cl)c(Cl)c3)cc2)c2ccccc12 | 0.004 | IC50 [2]: 0.017 µM
16 | CN(C(=O)c1ccc(Cl)c(Cl)c1)c1ccc(C(=O)c2ncc(CC(=O)O)c3ccccc23)cc1 | 0.21 | 
17 | O=C(O)Cc1cnc(C(=O)c2ccc(NCc3ccc(Cl)c(Cl)c3)cc2)c2ccccc12 | 0.0061 | 
18 | O=C(O)Cc1cnc(C(=O)c2ccc(NS(=O)(=O)c3ccc(Cl)c(Cl)c3)cc2)c2ccccc12 | 0.34 | 
19 | O=C(O)Cc1cnc(C(=O)c2ccc(OCc3ccc(Cl)c(Cl)c3)cc2)c2ccccc12 | 0.038 | IC50 [2]: 0.18 µM
20 | O=C(O)Cc1cnc(C(=O)c2ccc(C(=O)Nc3ccc(Cl)c(Cl)c3)cc2)c2ccccc12 | 0.01 | 
21 | O=C(O)Cc1cnc(C(=O)c2ccc(C(=O)NCCc3ccc(Cl)cc3)cc2)c2ccccc12 | 0.0078 | 
22 | CC(C)(C(=O)O)c1cnc(C(=O)c2ccc(C(=O)NCCc3ccc(Cl)cc3)cc2)c2ccccc12 | 0.2 | 
23 | O=C(O)COc1cnc(C(=O)c2ccc(C(=O)NCCc3ccc(Cl)cc3)cc2)c2ccccc12 | 0.025 | 
